This is an account of results in ChEMBL document CHEMBL1828510, “Synthesis of 3-heteroarylthioquinoline derivatives and their in vitro antituberculosis and cytotoxicity studies” (Eur J Med Chem, 2011).

The structures appear in SMILES notation. In brackets after ≈: the same amount, converted by molar mass.

The subject of this assay is Mycobacterium tuberculosis. The assay can be described thus: Antimycobacterial activity against multidrug-resistant Mycobacterium tuberculosis H37Rv after 28 days by agar dilution method. The class given is functional. Conditions: 672 h. In outline: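 Agar dilution on Middlebrook 7H11 agar with OADC, run in duplicate at pH 7.4. The clinical isolate was resistant to isoniazid, rifampicin, ethambutol and ciprofloxacin. Inoculum from fresh slants was set to 1 mg/mL wet weight in 0.05% Tween 80 saline, diluted 10^-2 to about 10⁷ cfu/mL, and spotted onto 10-fold serial drug dilutions. Incubated at 37 °C and read at 28 days. MIC is the lowest concentration giving complete (99%) growth inhibition.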
(In general: In agar dilution, organisms are placed on agar that contains the substance at set levels.)
For `Cc1nnc(Sc2c(-c3ccc(Cl)cc3)nc3ccccc3c2-c2ccccc2)s1`, inhibition of growth (MIC) required 3.5 µM (≈ 1.56 µg/mL). The same measure for `c1ccc(-c2nc3ccccc3c(-c3ccccc3)c2Sc2nc3ccccc3s2)cc1`: 55.9 µM (≈ 25 µg/mL); for `c1ccc(-c2c(Sc3nc4ccccc4s3)c(-c3ccc4ccccc4c3)nc3ccccc23)cc1`: 50.3 µM (≈ 25 µg/mL); for `c1ccc(-c2nc3ccccc3c(-c3ccccc3)c2Sc2nnnn2-c2ccccc2)cc1`: 54.6 µM (≈ 25 µg/mL). Take `CO[C@H]1/C=C/O[C@@]2(C)Oc3c(C)c(O)c4c(O)c(c(/C=N/N5CCN(C)CC5)c(O)c4c3C2=O)NC(=O)/C(C)=C\C=C\[C@H](C)[C@H](O)[C@@H](C)[C@@H](O)[C@@H](C)[C@H](OC(C)=O)[C@@H]1C` [RIFAMPIN]: inhibition of growth (MIC) required 0.1 µM (≈ 0.0823 µg/mL). With `c1ccc(-c2c(Sc3nnnn3-c3ccccc3)c(-c3ccc4ccccc4c3)nc3ccccc23)cc1`, inhibition of growth (MIC) required 49.2 µM (≈ 25 µg/mL). Regarding `Cc1nnc(Sc2c(-c3ccc(-c4ccccc4)cc3)nc3ccccc3c2-c2ccccc2)s1`, the MIC (in general, the smallest concentration in the dilution series that meets the test's criterion for growth inhibition) stood at 6.4 µM (≈ 3.12 µg/mL). The result for `Cc1ccc(-c2nc3ccccc3c(-c3ccccc3)c2Sc2nc3ccccc3s2)cc1` reads 54.3 µM (≈ 25 µg/mL); that for `Cc1nnc(Sc2c(-c3ccc(Br)cc3)nc3ccccc3c2-c2ccccc2)s1`, 3.2 µM (≈ 1.57 µg/mL). The result for `CC[C@@H](CO)NCCN[C@@H](CC)CO` [ETHAMBUTOL] reads 7.6 µM (≈ 1.55 µg/mL); that for `Brc1ccc(-c2nc3ccccc3c(-c3ccccc3)c2Sc2nc3ccccc3s2)cc1`, 5.9 µM (≈ 3.1 µg/mL); that for `c1ccc(-c2ccc(-c3nc4ccccc4c(-c4ccccc4)c3Sc3nc4ccccc4s3)cc2)cc1`, 47.2 µM (≈ 24.7 µg/mL). The same measure for `Cc1ccc(-c2nc3ccccc3c(-c3ccccc3)c2Sc2nnc(C)s2)cc1`: 29.4 µM (≈ 12.5 µg/mL); for `Clc1ccc(-c2nc3ccccc3c(-c3ccccc3)c2Sc2nc3ccccc3s2)cc1`: 12.9 µM (≈ 6.21 µg/mL); for `Cc1nnc(Sc2c(-c3ccccc3)nc3ccccc3c2-c2ccccc2)s1`: 30.4 µM (≈ 12.5 µg/mL). With `COc1ccc(-c2nc3ccccc3c(-c3ccccc3)c2Sc2nc3ccccc3s2)cc1`, the MIC was over 52.4 µM. The result for `COc1ccc(-c2nc3ccccc3c(-c3ccccc3)c2Sc2nnnn2-c2ccccc2)cc1` reads 51.2 µM (≈ 25 µg/mL); that for `COc1ccc(-c2nc3ccccc3c(-c3ccccc3)c2Sc2nnc(C)s2)cc1`, 28.3 µM (≈ 12.5 µg/mL); that for `c1ccc(-c2ccc(-c3nc4ccccc4c(-c4ccccc4)c3Sc3nnnn3-c3ccccc3)cc2)cc1`, 46.8 µM (≈ 25 µg/mL). The same measure for `Cc1ccc(-c2nc3ccccc3c(-c3ccccc3)c2Sc2nnnn2-c2ccccc2)cc1`: 53 µM (≈ 25 µg/mL). The same measure for `Brc1ccc(-c2nc3ccccc3c(-c3ccccc3)c2Sc2nnnn2-c2ccccc2)cc1`: 23.3 µM (≈ 12.5 µg/mL); for `NNC(=O)c1ccncc1` [ISONIAZID]: 0.4 µM (≈ 0.0549 µg/mL). The molecule `Clc1ccc(-c2nc3ccccc3c(-c3ccccc3)c2Sc2nnnn2-c2ccccc2)cc1` displayed an MIC of 50.8 µM (≈ 25 µg/mL). On to `Cc1nnc(Sc2c(-c3ccc4ccccc4c3)nc3ccccc3c2-c2ccccc2)s1`, for which the MIC amounted to 13.5 µM (≈ 6.23 µg/mL).
